Series [1] has as its system P388. The experiment in a line: Antineoplastic activity against mouse P388 cells allografted in CDF1 mouse assessed as host survival time at 10 mg/kg administered daily for 6 days starting 24 hrs after tumor implantation (reference value: 11.2 +/- 0.4 days). Format: functional.
Series [2] relates to Mus musculus. The experiment in a line: Toxicity in CDF1 mouse allografted with mouse P388 cells assessed as change in body weight at 10 mg/kg administered daily for 6 days starting 24 hrs after tumor implantation (reference value: -2.4%). Format: organism-based. The arrangement: dose 10 mg/kg. The note with it: in vivo.
The test system of series [3] is Mus musculus. The experiment in a line: Toxicity in CDF1 mouse allografted with mouse P388 cells assessed as change in body weight at 5 mg/kg administered daily for 6 days starting 24 hrs after tumor implantation (reference value: -2.4%). It is filed as organism-based. More on the design: dose 5 mg/kg. The following applies: in vivo.
For series [4], the system named is P388. The experiment in a line: Antineoplastic activity against mouse P388 cells allografted in CDF1 mouse assessed as host survival time at 20 mg/kg administered daily for 6 days starting 24 hrs after tumor implantation (reference value: 11.2 +/- 0.4 days). It is filed as functional.
Series [5] has as its system P388. The experiment in a line: Antineoplastic activity against mouse P388 cells allografted in CDF1 mouse assessed as prolongation of host survival time at 5 mg/kg administered daily for 6 days starting 24 hrs after tumor implantation relative to control. It is filed as functional. The procedure, abridged: (§1)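 P388 leukemia (1×10^6 cells, intraperitoneal) in female CDF1 mice; dosing once daily for 6 consecutive days beginning 24 h post-implantation, 5-15 mice per group. Activity expressed as % T/C, the ratio of survival time of treated to untreated control animals. Daily weighing gave percent body-weight change over the treatment period as a toxicity measure.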

The nature of series [6]: Stability of the compound measured under neutral conditions. It is filed as physicochemical.
Series [7] has as its system P388. The experiment in a line: Antineoplastic activity against mouse P388 cells allografted in CDF1 mouse assessed as prolongation of host survival time at 10 mg/kg administered daily for 6 days starting 24 hrs after tumor implantation relative to control. Format: functional. The gist of the method:
as §1

For series [8], the target named is Alkaline phosphatase (Escherichia coli K-12) (UniProt P00634). The experiment in a line: Inhibition of Escherichia coli alkaline phosphatase assessed as p-nitrophenol formation using p-nitrophenyl phosphate as substrate up to 100 uM treated 15 mins prior to substrate addition by spectrophotometric analysis. The procedure, abridged:
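E. coli alkaline phosphatase (0.021 unit) in 1 M Tris-HCl pH 9.0, preincubated 15 min at 37 °C with inhibitor added in 50% DMSO. Reaction started with 10^-3 M p-nitrophenyl phosphate. Initial rise in absorbance at 410 nm read at room temperature in a 1-cm cell. Controls had enzyme preincubated 15 min with 50% DMSO alone.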

For series [9], the system named is P388. The experiment in a line: Antineoplastic activity against mouse P388 cells allografted in CDF1 mouse assessed as prolongation of host survival time at 20 mg/kg administered daily for 6 days starting 24 hrs after tumor implantation relative to control. Format: functional. The procedure, abridged: as §1
For series [10], the system named is P388. The experiment in a line: Antineoplastic activity against mouse P388 cells allografted in CDF1 mouse assessed as host survival time at 5 mg/kg administered daily for 6 days starting 24 hrs after tumor implantation (reference value: 11.2 +/- 0.4 days). It is filed as functional.
Series [11] can be described thus: Stability of the compound in ethanol with sodium ethoxide assessed as isomerization. Format: physicochemical.
Series [12] relates to Mus musculus. The experiment in a line: Toxicity in CDF1 mouse allografted with mouse P388 cells assessed as change in body weight at 2.5 mg/kg administered daily for 6 days starting 24 hrs after tumor implantation (reference value: -2.4%). It is filed as organism-based. More on the design: dose 2.5 mg/kg. The note with it: in vivo.
Series [13] deals with P388. The experiment in a line: Antineoplastic activity against mouse P388 cells allografted in CDF1 mouse assessed as prolongation of host survival time at 2.5 mg/kg administered daily for 6 days starting 24 hrs after tumor implantation relative to control. Format: functional. The gist of the method: as §1
In series [14] the test system is P388. The experiment in a line: Antineoplastic activity against mouse P388 cells allografted in CDF1 mouse assessed as host survival time at 2.5 mg/kg administered daily for 6 days starting 24 hrs after tumor implantation (reference value: 11.2 +/- 0.4 days). Format: functional.
For series [15], the system named is Mus musculus. The experiment in a line: Toxicity in CDF1 mouse allografted with mouse P388 cells assessed as change in body weight at 20 mg/kg administered daily for 6 days starting 24 hrs after tumor implantation (reference value: -2.4%). The arrangement: dose 20 mg/kg. The note with it: in vivo. Format: organism-based.

Each structure is given as a SMILES string. Active and inactive are the calls of the source. The calls are words filed in the database; no cut-off is given here.

Chain of Alkaline phosphatase (Escherichia coli K-12) (P00634 whole entry): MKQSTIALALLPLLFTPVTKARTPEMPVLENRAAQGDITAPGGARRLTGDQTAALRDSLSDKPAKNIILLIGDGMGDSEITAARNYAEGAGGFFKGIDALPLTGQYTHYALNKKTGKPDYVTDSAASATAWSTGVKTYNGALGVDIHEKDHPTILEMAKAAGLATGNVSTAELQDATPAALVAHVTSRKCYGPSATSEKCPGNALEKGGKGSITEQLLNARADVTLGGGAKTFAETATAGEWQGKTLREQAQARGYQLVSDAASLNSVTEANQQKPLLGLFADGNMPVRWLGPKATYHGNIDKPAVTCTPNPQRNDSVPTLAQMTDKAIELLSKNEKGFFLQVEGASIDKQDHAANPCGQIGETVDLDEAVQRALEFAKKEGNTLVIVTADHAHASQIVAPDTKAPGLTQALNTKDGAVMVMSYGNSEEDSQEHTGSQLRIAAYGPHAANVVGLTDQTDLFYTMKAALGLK

What is called T/C is the ratio of treated to control. Consider `CNC(=S)N/N=C1/CCCc2cccnc21`, for which the Time in the series with P388 [1] is 13.6 days; in the series with P388 [4], 2 days; with P388 [10], 12 days. For the same molecule, the Activity is on record as -10.8% with Mus musculus [2] and -7.7% with Mus musculus [3]. In addition, the T/C is 107% with P388 [5], 121% in the series with P388 [7] and 18% with P388 [9]. Further, the Stability result in [6] is “Stable”; in [11], “Unstable”. Besides, the inhibition entry in series [8] was “inactive”.
On to `C=CCNC(=S)N/N=C1/CCCc2cccnc21`, for which the Time came out at 7.8 days in the series with P388 [1], 9.8 days in the series with P388 [10] and 10.2 days with P388 [14]. Moreover, the results for the Activity with Mus musculus [2], in the series with Mus musculus [3] and in the series on Mus musculus [12] were -6.1%, 0% and 4.6%, respectively. In addition, the T/C in the series on P388 [5] came to 88%; in the series on P388 [13] it was 91%; in the series on P388 [7], 70%. Further, the Stability entry in series [6] was “Stable”; in series [11], “Unstable”. In addition, the inhibition result in [8] is “inactive”.
Regarding `CNC(=S)N/N=C1\CCCc2cccnc21`, the results for the Time with P388 [1], in the series with P388 [10] and in the series with P388 [14] were 2 days, 16 days and 13.4 days, respectively. For the same molecule, the Activity in the series on Mus musculus [3] is -12%; in the series with Mus musculus [12] it was -9.3%. The T/C with P388 [5] is on record as 143%; in the series with P388 [13], 119%; in the series with P388 [7], 18%. Besides, in series [8], the inhibition result was “inactive”.
On to `NC(=S)N/N=C1\CCCc2cccnc21`, for which the Time in the series on P388 [1] worked out at 14.8 days; in the series with P388 [10], 11.8 days; with P388 [14], 11.6 days. Moreover, the Activity in the series on Mus musculus [2] is -10.7%; with Mus musculus [3], -3.8%; in the series on Mus musculus [12], -5.3%. The figures for the T/C with P388 [5], in the series on P388 [13] and in the series on P388 [7] were 106%, 104% and 132%, respectively. Also, in [8], the inhibition entry was “inactive”.
As for `NC(=S)N/N=C1/CCCc2cccnc21`, the Time with P388 [1] was 15.8 days; in the series with P388 [4], 9.2 days; with P388 [10], 13 days. Besides, the figures for the Activity in the series with Mus musculus [2], in the series on Mus musculus [3] and with Mus musculus [15] were -21.5%, 6.7% and -30.8%, respectively. Further, the values for the T/C with P388 [5], in the series on P388 [7] and in the series with P388 [9] were 116%, 141% and 73%, respectively. In addition, the Stability entry is “Stable” in series [6] and “Unstable” in series [11]. In addition, the inhibition result in series [8] was “inactive”.
Turning to `C=CCNC(=S)N/N=C1\CCCc2cccnc21`, the figures for the Time with P388 [1], with P388 [10] and in the series with P388 [14] were 14 days, 13.2 days and 11.2 days, respectively. The results for the Activity in the series with Mus musculus [2], in the series with Mus musculus [3] and with Mus musculus [12] were -9.1%, -8.4% and 0.7%, respectively. Moreover, the T/C came to 118% with P388 [5], 100% in the series on P388 [13] and 125% in the series on P388 [7]. Moreover, the inhibition entry in series [8] was “inactive”.

For the origin of these results see ChEMBL document CHEMBL3271941, “Synthesis of 5,6-dihydro-8(7H)-quinolinone thiosemicarbazones as potential antitumor agents” (J Med Chem, 1977).
